Most compounds without a hit are left out; they make up all but 3.3% or so of the library.
Exocytosis inh – lytic granule exocytosis inhibition; AID 651702; 360,000 tested, 0.66% active; TALL-104 LAMP-1 surface exposure, flow cytometry; cells stimulated with thapsigargin and PMA; inhibition, % at 10 µM;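 active = inhibition above about 55%, limit read from the data; inconclusive = no clear call, values can overlap the other calls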
Myeloid diff 2 – compounds promoting myeloid differentiation | 360,000 tested, 1% active | ER-HoxA9 myeloid progenitors, lysozyme-GFP differentiation, flow cytometry | calls only at 10 µM;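 active = normalized GFP-positive differentiation at or above the plate's own cutoff, the solvent-only control mean plus 3 SD; inconclusive = no clear call, values can overlap the other calls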;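 note: cells exposed to compound for four days before flow analysis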
Arrestin-AP2 inh – inhibitors of human beta-arrestin and AP2 interaction | AID 504490 | FITC-arrestin peptide / GST-AP2 beads, flow cytometry; AP2 beta2 appendage carries R879A mutation | inhibition, % at 10 µM | 340,000 tested, 0.31% active;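 active = inhibition above a set limit, near 3 SD of compounds lacking own fluorescence, cut at about 54% in these data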;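 note: plate controls were DMSO wells for no effect and 5 µM unlabelled arrestin peptide for full effect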
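Assay system: GST-AP2 R879A bound to glutathione beads, E. coli-expressed; Medium: PBS with 0.05% Tween 20 and 0.1% BSA; Also added: fluorescein-tagged arrestin peptide at 50 nM final; Timing: 12 min plus 1 h, RT; Measured by: flow cytometry, FL1 (488/535 nm); Evaluation: percent drop in bead-associated FITC signal.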
NRP1-CendR mod – modulators of CendR peptide binding to human neuropilin-1; O14786; FAM-RPARPAR peptide binding to NRP-1, fluorescence polarization; inhibition, % at 25 µM; 360,000 tested, 0.85% active;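 active = inhibition or corrected inhibition above about 18%, plus a signal ratio from 0.5 to 1.5, limit read from the data, passing the limit was not always enough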
ATG4B inh – blocks human ATG4B protease cleavage of LC3 substrate | AID 504462 | ATG4B cleavage of LC3-PLA2, NBD-HPC fluorescence, 1 h | Q9Y4P1 | 340,000 tested, 0.51% active | inhibition, % at 8.33 µM; in the data active = inhibition above about 40%
ABCB6 inh MLPCN – blocks the human ABCB6 transporter. Q9NP58. K562-ABCB6 porphyrin accumulation, flow cytometry, 1 h; active compounds read low. fluorescence ratio to DMSO, % at 10 µM. 360,000 tested, 0.19% active. AID 602162;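 active = fluorescence ratio to DMSO below 75%, the collection mean minus 3 SD; inconclusive = too few cells collected in the well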;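 note: signal is porphyrin accumulated inside mitochondria; 100% equals median channel fluorescence of DMSO control wells; lower ratio means ABCB6 inhibition with less porphyrin fluorescence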
Target sequence (Q9NP58 whole entry, looked up): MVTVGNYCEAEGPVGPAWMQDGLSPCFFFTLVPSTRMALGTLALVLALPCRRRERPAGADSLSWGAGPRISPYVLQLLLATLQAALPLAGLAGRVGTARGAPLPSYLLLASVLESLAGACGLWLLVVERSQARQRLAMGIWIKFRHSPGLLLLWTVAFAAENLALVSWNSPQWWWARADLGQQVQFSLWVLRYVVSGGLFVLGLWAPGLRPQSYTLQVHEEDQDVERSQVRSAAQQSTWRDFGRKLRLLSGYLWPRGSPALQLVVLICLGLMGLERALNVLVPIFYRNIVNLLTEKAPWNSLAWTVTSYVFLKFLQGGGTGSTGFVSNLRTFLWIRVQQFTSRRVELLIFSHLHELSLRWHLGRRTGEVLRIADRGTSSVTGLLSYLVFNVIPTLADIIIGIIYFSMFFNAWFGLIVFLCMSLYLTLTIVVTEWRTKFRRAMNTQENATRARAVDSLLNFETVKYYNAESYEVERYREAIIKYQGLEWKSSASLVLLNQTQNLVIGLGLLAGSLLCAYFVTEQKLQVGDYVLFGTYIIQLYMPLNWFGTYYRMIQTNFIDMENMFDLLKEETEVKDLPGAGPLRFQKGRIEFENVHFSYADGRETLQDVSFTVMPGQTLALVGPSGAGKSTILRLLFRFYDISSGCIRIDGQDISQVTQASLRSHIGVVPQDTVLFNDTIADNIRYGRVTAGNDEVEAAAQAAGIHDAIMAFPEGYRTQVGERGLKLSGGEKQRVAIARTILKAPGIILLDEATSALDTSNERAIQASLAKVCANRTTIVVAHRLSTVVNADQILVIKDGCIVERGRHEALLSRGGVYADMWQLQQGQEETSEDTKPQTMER
PLA2 ctr – counter-screen for ATG4B inhibitors: human phospholipase A2; shares compounds with ATG4B inh; purified PLA2, NBD-C6-HPC fluorescence, 45 min; inhibition, % at 8.33 µM; 1,600 tested, 66% active; AID 588402; in the data active = inhibition above about 50%
Starred values were filed as active, the others as inactive.

COc1ccc(NC(=O)CC(C)c2ccccc2)c([N+](=O)[O-])c1 (centres undefined) was read as Exocytosis inh 1, Myeloid diff 2 inactive, Arrestin-AP2 inh -2, NRP1-CendR mod -13, ATG4B inh 42*, ABCB6 inh MLPCN 103 and PLA2 ctr 1.
For C1=C(c2ccccc2)Nc2ncnn2C1c1ccccc1 (centres undefined) the results were Exocytosis inh -5, Myeloid diff 2 inactive, Arrestin-AP2 inh 2, NRP1-CendR mod 14, ATG4B inh -7 and ABCB6 inh MLPCN 97.
O=C(c1ccc2c(=O)n(Cc3ccc4c(c3)OCO4)c(=S)[nH]c2c1)N1CCCCC1 was read as Exocytosis inh 0, Myeloid diff 2 inactive, Arrestin-AP2 inh 18, NRP1-CendR mod 7, ATG4B inh 55*, ABCB6 inh MLPCN 96 and PLA2 ctr 8.
Screening COC(=O)c1ccc(CSc2nc3c(c(=O)n2-c2ccc(F)cc2)SCC3)o1 returned Exocytosis inh -4, Myeloid diff 2 inactive, Arrestin-AP2 inh -3, NRP1-CendR mod 9, ATG4B inh 48*, ABCB6 inh MLPCN 94 and PLA2 ctr 50.
C[C@@H]1CN([C@@H](C)CO)C(=O)c2cc(C#CC3CCCCC3)cnc2O[C@@H]1CN(C)S(=O)(=O)c1ccc(F)cc1 was read as Exocytosis inh -5, Myeloid diff 2 inactive, NRP1-CendR mod -13 and ABCB6 inh MLPCN 97.
For Cc1ccc(NC(=O)CSC2=NN3CCCC(=O)N=C3S2)c(C)c1 the results were Exocytosis inh -2, Myeloid diff 2 inactive, Arrestin-AP2 inh -6, NRP1-CendR mod 5, ATG4B inh -2 and ABCB6 inh MLPCN 104.
O=C(COc1ccccc1[N+](=O)[O-])Nc1ccccc1N1CCCC1 was read as Exocytosis inh -3, Myeloid diff 2 inactive, Arrestin-AP2 inh -2, NRP1-CendR mod 5, ATG4B inh 50*, ABCB6 inh MLPCN 96 and PLA2 ctr 58*.
Cc1cc(C)c(Nc2cc(S(=O)(=O)O)c(N)c3c2C(=O)c2ccccc2C3=O)c(C)c1 was read as Exocytosis inh -12, Myeloid diff 2 inactive, Arrestin-AP2 inh 12, NRP1-CendR mod 33, ATG4B inh 49*, ABCB6 inh MLPCN 103 and PLA2 ctr 72*.
Screening COc1ccc(N2C[C@H](CSC)[C@@H](CC(=O)Nc3ccc(Br)cc3)C2=O)cc1 returned Exocytosis inh -1, Myeloid diff 2 inactive, NRP1-CendR mod -10 and ABCB6 inh MLPCN 99.
Screening CCn1c(SCc2nc3sc(C(=O)O)c(C)c3c(=O)[nH]2)nnc1-c1ccc(Cl)cc1 returned Exocytosis inh -1, Arrestin-AP2 inh -20, NRP1-CendR mod -17, ATG4B inh -3 and ABCB6 inh MLPCN 97.
Cc1cccc(C(=O)c2cnc3ccccc3c2-c2ccccc2)c1 was read as Exocytosis inh 5, Myeloid diff 2 inactive, Arrestin-AP2 inh -5, NRP1-CendR mod -1, ATG4B inh 57*, ABCB6 inh MLPCN 92 and PLA2 ctr 59*.
For CC(C)OC(=O)CC12CN3CN(C1)CC(CC(=O)OC(C)C)(C3)C2=O the results were Exocytosis inh 1, Myeloid diff 2 inactive, Arrestin-AP2 inh 9, NRP1-CendR mod 8, ATG4B inh -7 and ABCB6 inh MLPCN 102.
`S=C(NCc1cccs1)Nc1cccc(Cl)c1Cl` gave Exocytosis inh 0, Myeloid diff 2 inconclusive, Arrestin-AP2 inh -5, NRP1-CendR mod 12, ATG4B inh 52*, ABCB6 inh MLPCN 87 and PLA2 ctr 52*.
For CCOC(=O)c1cc(C#N)c(SCC(=O)c2cc(C#N)c(SC)nc2C)[nH]c1=O the results were Exocytosis inh 0, Myeloid diff 2 inactive, Arrestin-AP2 inh -3, NRP1-CendR mod -33, ATG4B inh 3 and ABCB6 inh MLPCN 102.
`CC1Cc2ccccc2N1C(=O)CN(C)CC(=O)Nc1ccc(OC(F)(F)F)cc1` (centres undefined) gave Exocytosis inh 18, Myeloid diff 2 inactive, Arrestin-AP2 inh -2, NRP1-CendR mod -9, ATG4B inh 3 and ABCB6 inh MLPCN 102.
CCc1cccc(CC)c1NC(=O)COC(=O)c1ccccc1-c1nc2ccccc2s1 was read as Exocytosis inh 0, Myeloid diff 2 inactive, Arrestin-AP2 inh 7, NRP1-CendR mod -9, ATG4B inh 66*, ABCB6 inh MLPCN 93 and PLA2 ctr 74*.

Source: PubChem BioAssay (several laboratories)
